Data from ChEMBL document CHEMBL3864121, “Development of ebsulfur analogues as potent antibacterials against methicillin-resistant Staphylococcus aureus” (Bioorg Med Chem, 2016).
≈ marks a conversion by molar mass, not a printed value. Calls of active or inactive are those of the source. The rule behind the calls is not given here.

Columns and labels:
Staphylococcus aureus [1] = test: Antibacterial activity against methicillin-resistant Staphylococcus aureus 2 measured after overnight incubation by broth double-dilution method; assay type: functional
In short: (§1)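 MIC by broth double-dilution in liquid Mueller-Hinton medium. Values are reported in µg/mL.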

Staphylococcus aureus [2] = test: Antibacterial activity against methicillin-resistant Staphylococcus aureus NRS4 measured after overnight incubation by broth double-dilution method; assay type: functional; in short: as §1
Staphylococcus aureus [3] = test: Antibacterial activity against methicillin-resistant Staphylococcus aureus BRS3 measured after overnight incubation by broth double-dilution method; assay type: functional; in short: as §1
Staphylococcus aureus [4] = test: Antibacterial activity against methicillin-resistant Staphylococcus aureus USA100 measured after overnight incubation by broth double-dilution method; assay type: functional; in short: as §1
Staphylococcus aureus [5] = test: Antibacterial activity against methicillin-resistant Staphylococcus aureus C19 measured after overnight incubation by broth double-dilution method; assay type: functional; in short: as §1
Staphylococcus aureus [6] = test: Antibacterial activity against methicillin-sensitive Staphylococcus aureus ATCC 6538 measured after overnight incubation by broth double-dilution method; assay type: functional; in short: as §1
Staphylococcus aureus [7] = test: Antibacterial activity against methicillin-resistant Staphylococcus aureus S22 measured after overnight incubation by broth double-dilution method; assay type: functional; in short: as §1
[8] = test system: Mycolicibacterium smegmatis; test: Antibacterial activity against Mycobacterium smegmatis MC2-155 measured after overnight incubation by broth double-dilution method; assay type: functional; conditions: str. MC2 155; in short: as §1
Staphylococcus aureus [9] = test: Antibacterial activity against methicillin-resistant Staphylococcus aureus C1 measured after overnight incubation by broth double-dilution method; assay type: functional; in short: as §1
Staphylococcus aureus [10] = test: Antibacterial activity against methicillin-resistant Staphylococcus aureus ATCC 33591 measured after overnight incubation by broth double-dilution method; assay type: functional; in short: as §1
Staphylococcus aureus [11] = test: Antibacterial activity against methicillin-resistant Staphylococcus aureus USA300 measured after overnight incubation by broth double-dilution method; assay type: functional; in short: as §1
Staphylococcus aureus [12] = test: Antibacterial activity against methicillin-resistant Staphylococcus aureus G14 measured after overnight incubation by broth double-dilution method; assay type: functional; in short: as §1
Listeria monocytogenes = test: Antibacterial activity against Listeria monocytogenes ATCC 19115 measured after overnight incubation by broth double-dilution method; assay type: functional
In short: (§2)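 MIC by broth double-dilution in Mueller-Hinton medium. Re-testing at the time-kill inoculum used 1×10^6 CFU/mL.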

Staphylococcus aureus [13] = test: Antibacterial activity against methicillin-resistant Staphylococcus aureus S17 measured after overnight incubation by broth double-dilution method; assay type: functional; in short: as §1
Staphylococcus aureus [14] = test: Antibacterial activity against methicillin-resistant Staphylococcus aureus G12 measured after overnight incubation by broth double-dilution method; assay type: functional; in short: as §1
Staphylococcus aureus [15] = test: Antibacterial activity against methicillin-sensitive Staphylococcus aureus ATCC 25923 measured after overnight incubation by broth double-dilution method; assay type: functional; in short: as §1
Enterococcus = test: Antibacterial activity against Vancomycin-resistant Enterococcus measured after overnight incubation by broth double-dilution method; assay type: functional; in short: as §1
Staphylococcus aureus [16] = test: Antibacterial activity against methicillin-resistant Staphylococcus aureus USA600 measured after overnight incubation by broth double-dilution method; assay type: functional; in short: as §1
Enterococcus faecalis [17] = test: Antibacterial activity against Enterococcus faecalis ATCC 49533 measured after overnight incubation by broth double-dilution method; assay type: functional; in short: as §2
Staphylococcus aureus [18] = test: Antibacterial activity against methicillin-resistant Staphylococcus aureus NRS51 measured after overnight incubation by broth double-dilution method; assay type: functional; in short: as §1
Enterococcus faecalis [19] = test: Antibacterial activity against Enterococcus faecalis ATCC 29212 measured after overnight incubation by broth double-dilution method; assay type: functional; in short: as §2
Staphylococcus aureus [20] = test: Antibacterial activity against methicillin-resistant Staphylococcus aureus S14 measured after overnight incubation by broth double-dilution method; assay type: functional; in short: as §1
Staphylococcus aureus [21] = test: Antibacterial activity against methicillin-resistant Staphylococcus aureus C7 measured after overnight incubation by broth double-dilution method; assay type: functional; in short: as §1
Staphylococcus aureus [22] = test: Antibacterial activity against methicillin-resistant Staphylococcus aureus USA200 measured after overnight incubation by broth double-dilution method; assay type: functional; in short: as §1
[23] = Cytotoxicity against HEK293 cells assessed as cell death up to 10 ug/ml measured after 24 hrs by resazurin dye-based fluorescence analysis relative to untreated control; assay type: toxicity; conditions: human, hek293, 24 h
Staphylococcus aureus [24] = test: Antibacterial activity against methicillin-resistant Staphylococcus aureus C16 measured after overnight incubation by broth double-dilution method; assay type: functional; in short: as §1
Staphylococcus aureus [25] = test: Antibacterial activity against methicillin-sensitive Staphylococcus aureus ATCC 29213 measured after overnight incubation by broth double-dilution method; assay type: functional; in short: as §1
[26] = test system: Staphylococcus epidermidis; test: Antibacterial activity against Staphylococcus epidermidis ATCC 35984 measured after overnight incubation by broth double-dilution method; assay type: functional; conditions: RP62A; in short: as §2
Staphylococcus aureus [27] = test: Antibacterial activity against methicillin-resistant Staphylococcus aureus S24 measured after overnight incubation by broth double-dilution method; assay type: functional; in short: as §1
Staphylococcus aureus [28] = test: Antibacterial activity against methicillin-resistant Staphylococcus aureus G1 measured after overnight incubation by broth double-dilution method; assay type: functional; in short: as §1
Staphylococcus aureus [29] = test: Antibacterial activity against methicillin-resistant Staphylococcus aureus C14 measured after overnight incubation by broth double-dilution method; assay type: functional; in short: as §1
Staphylococcus aureus [30] = test: Antibacterial activity against methicillin-resistant Staphylococcus aureus NRS77 measured after overnight incubation by broth double-dilution method; assay type: functional; in short: as §1
Staphylococcus aureus [31] = test: Antibacterial activity against methicillin-resistant Staphylococcus aureus 1 measured after overnight incubation by broth double-dilution method; assay type: functional; in short: as §1
Staphylococcus aureus [32] = test: Antibacterial activity against methicillin-resistant Staphylococcus aureus G6 measured after overnight incubation by broth double-dilution method; assay type: functional; in short: as §1
Enterococcus faecium = test: Antibacterial activity against Enterococcus faecium BM4105-RF measured after overnight incubation by broth double-dilution method; assay type: functional; in short: as §1
Staphylococcus aureus [33] = test: Antibacterial activity against methicillin-resistant Staphylococcus aureus C2 measured after overnight incubation by broth double-dilution method; assay type: functional; in short: as §1
Staphylococcus aureus [34] = test: Bacteriostatic activity against methicillin-resistant Staphylococcus aureus S22 at 0.5 times MIC measured up to 3 to 6 hrs by time kill analysis; assay type: functional
Staphylococcus aureus [35] = test: Antibacterial activity against methicillin-resistant Staphylococcus aureus S22 using 1 10^6CFU/ml measured after overnight incubation by broth double-dilution method; assay type: functional
Staphylococcus aureus [36] = test: Bacteriostatic activity against methicillin-resistant Staphylococcus aureus S22 at MIC measured up to 3 to 6 hrs by time kill analysis; assay type: functional
[37] = test system: Staphylococcus epidermidis RP62A; test: Inhibition of thioredoxin reductase in Staphylococcus epidermidis ATCC 35984 assessed as induction of ROS production at 1 to 4 times MIC measured after 1 hr by DCFH-DA staining-based fluorescence microscopic analysis
In short: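 Untreated cells served as the negative control and 1 mM H2O2 as the positive control. Cells were stained with DCFH-DA (40 µg/mL) and ROS were visualized by fluorescence microscopy.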

Staphylococcus aureus [38] = test: Bacteriostatic activity against methicillin-resistant Staphylococcus aureus S22 at 4 times MIC measured after 24 hrs by time kill analysis; assay type: functional

Structure (SMILES) | MIC (Staphylococcus aureus [1]) | MIC (Staphylococcus aureus [2]) | MIC (Staphylococcus aureus [3]) | MIC (Staphylococcus aureus [4]) | MIC (Staphylococcus aureus [5]) | MIC (Staphylococcus aureus [6]) | MIC (Staphylococcus aureus [7]) | MIC [8] | MIC (Staphylococcus aureus [9]) | MIC (Staphylococcus aureus [10]) | MIC (Staphylococcus aureus [11]) | MIC (Staphylococcus aureus [12]) | MIC (Listeria monocytogenes) | MIC (Staphylococcus aureus [13]) | MIC (Staphylococcus aureus [14]) | MIC (Staphylococcus aureus [15]) | MIC (Enterococcus) | MIC (Staphylococcus aureus [16]) | MIC (Enterococcus faecalis [17]) | MIC (Staphylococcus aureus [18]) | also measured
O=c1c2ccccc2sn1-c1cccc2ccccc12 | 0.5 µg/mL (≈ 1.8 µM) | 2 µg/mL (≈ 7.21 µM) | 2 µg/mL (≈ 7.21 µM) | 0.5 µg/mL (≈ 1.8 µM) | 0.5 µg/mL (≈ 1.8 µM) | > 125 µg/mL | 1 µg/mL (≈ 3.61 µM) | 1 µg/mL (≈ 3.61 µM) | 2 µg/mL (≈ 7.21 µM) | 0.5 µg/mL (≈ 1.8 µM) | 2 µg/mL (≈ 7.21 µM) | 2 µg/mL (≈ 7.21 µM) | 2 µg/mL (≈ 7.21 µM) | 1 µg/mL (≈ 3.61 µM) | 0.5 µg/mL (≈ 1.8 µM) | 2 µg/mL (≈ 7.21 µM) | 0.5 µg/mL (≈ 1.8 µM) | 2 µg/mL (≈ 7.21 µM) | > 125 µg/mL | 1 µg/mL (≈ 3.61 µM) | MIC (Enterococcus faecalis [19]): > 125 µg/mL; MIC (Staphylococcus aureus [20]): ≤ 0.25 µg/mL; MIC (Staphylococcus aureus [21]): 1 µg/mL (≈ 3.61 µM); MIC (Staphylococcus aureus [22]): 2 µg/mL (≈ 7.21 µM); Activity [23]: > 20%; MIC (Staphylococcus aureus [24]): 15.6 µg/mL (≈ 56.2 µM); MIC (Staphylococcus aureus [25]): 0.5 µg/mL (≈ 1.8 µM); MIC [26]: 0.25 µg/mL (≈ 0.901 µM); MIC (Staphylococcus aureus [27]): 0.5 µg/mL (≈ 1.8 µM); MIC (Staphylococcus aureus [28]): 2 µg/mL (≈ 7.21 µM); MIC (Staphylococcus aureus [29]): 2 µg/mL (≈ 7.21 µM); MIC (Staphylococcus aureus [30]): 2 µg/mL (≈ 7.21 µM); MIC (Staphylococcus aureus [31]): 1 µg/mL (≈ 3.61 µM); MIC (Staphylococcus aureus [32]): 0.5 µg/mL (≈ 1.8 µM); MIC (Enterococcus faecium): > 125 µg/mL; MIC (Staphylococcus aureus [33]): 0.5 µg/mL (≈ 1.8 µM)
CCCCCCn1sc2ccccc2c1=O | 3.9 µg/mL (≈ 16.6 µM) | 3.9 µg/mL (≈ 16.6 µM) | 3.9 µg/mL (≈ 16.6 µM) | 7.8 µg/mL (≈ 33.1 µM) | 2 µg/mL (≈ 8.5 µM) | 7.8 µg/mL (≈ 33.1 µM) | 3.9 µg/mL (≈ 16.6 µM) | 2 µg/mL (≈ 8.5 µM) | 3.9 µg/mL (≈ 16.6 µM) | 2 µg/mL (≈ 8.5 µM) | 3.9 µg/mL (≈ 16.6 µM) | 2 µg/mL (≈ 8.5 µM) | 3.9 µg/mL (≈ 16.6 µM) | 3.9 µg/mL (≈ 16.6 µM) | 2 µg/mL (≈ 8.5 µM) | 3.9 µg/mL (≈ 16.6 µM) | 2 µg/mL (≈ 8.5 µM) | 7.8 µg/mL (≈ 33.1 µM) | > 125 µg/mL | 3.9 µg/mL (≈ 16.6 µM) | Activity (Staphylococcus aureus [34]): Active; Activity (Staphylococcus aureus [35]): Active; Activity (Staphylococcus aureus [36]): Active; Activity [37]: Active; MIC (Enterococcus faecalis [19]): > 125 µg/mL; MIC (Staphylococcus aureus [20]): ≤ 0.25 µg/mL; MIC (Staphylococcus aureus [21]): 3.9 µg/mL (≈ 16.6 µM); MIC (Staphylococcus aureus [22]): 7.8 µg/mL (≈ 33.1 µM); MIC (Staphylococcus aureus [24]): 7.8 µg/mL (≈ 33.1 µM); MIC (Staphylococcus aureus [25]): 3.9 µg/mL (≈ 16.6 µM); MIC [26]: 2 µg/mL (≈ 8.5 µM); MIC (Staphylococcus aureus [27]): 3.9 µg/mL (≈ 16.6 µM); MIC (Staphylococcus aureus [28]): 0.5 µg/mL (≈ 2.12 µM); MIC (Staphylococcus aureus [29]): 3.9 µg/mL (≈ 16.6 µM); MIC (Staphylococcus aureus [30]): 3.9 µg/mL (≈ 16.6 µM); Activity (Staphylococcus aureus [38]): Active; MIC (Staphylococcus aureus [31]): 2 µg/mL (≈ 8.5 µM); MIC (Staphylococcus aureus [32]): 3.9 µg/mL (≈ 16.6 µM); MIC (Enterococcus faecium): 7.8 µg/mL (≈ 33.1 µM); MIC (Staphylococcus aureus [33]): 3.9 µg/mL (≈ 16.6 µM)
